MC4R barr agon = activates human MC4R beta-arrestin recruitment | U2OS MC4R beta-arrestin complementation, luminescence; percent of melanotan II response, DMSO zero | activation, % at 8.9 µM | hit rate 0.98% among 360,000 | AID 540308;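 active means activation above a per-plate cutoff, the mean activation of sample wells on that plate plus 3 SD, cut at about 8% in these data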
MC4R antag cAMP = antagonists of human melanocortin 4 receptor (MC4R) | P32245 | hit rate 0.48% among 360,000 | AID 540295 | MC4R-expressing cells, MTII-stimulated cAMP, LANCE TR-FRET | inhibition, % at 6.5 µM;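 active means inhibition above its plate's cutoff, the mean of tested wells on that plate plus 3 SD, cut at about 29% in these data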;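 further: 0% = Melanotan II alone and 100% = Melanotan II plus saturating MCL0020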
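Material: U2OS-MC4R stable cell line | Reagent: Melanotan II challenge after compound preincubation | Doses: One concentration, 6.5 µM nominal | Incubation: 30-min compound preincubation, 1-h Melanotan II challenge, 1-h detection, room temperature | Signal: TR-FRET cAMP assay | Replicates: One well per compound, no replicates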
TbMetRS inhib = Trypanosoma brucei MetRS inhibition. purified T. brucei MetRS, ATP depletion, Kinase-Glo luminescence. inhibition, % at 11.9 µM. hit rate 0.4% among 360,000. AID 624268;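 active means inhibition above a per-plate cutoff of the control wells' mean inhibition plus 3 SD, cut at about 5.5% in these data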;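 further: 0% = DMSO wells median and 100% = median of wells with control inhibitor compound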
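assay system = parasite MetRS enzyme | timing = 15 min preincubation, 2 h reaction, all 25 °C | evaluation = percent inhibition relative to median high and low control wells | medium = HEPES buffer containing pyrophosphatase, BSA, spermine, DTT | compound = single dose, 11.9 µM final nominal, 0.9% final DMSO | detection = Kinase-Glo luminescence, ATP depletion format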
H9c2 TAG inh = triacylglycerol accumulation inhibition; inhibition, % at 12.5 µM; H9c2 cells, Nile Red lipid (TAG) fluorescence; cells loaded with 200 µM oleic acid; hit rate 0.66% among 230,000;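 active means pattern-corrected inhibition of lipid staining of at least 50% with the nuclear-stain viability signal not falling by more than 50%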;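 further: 0% = DMSO wells and 100% = triacsin C control wells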
aDG glyco act = increases alpha dystroglycan glycosylation | Pro5-aDG cells, alpha-DG glycosylation AlphaScreen (IIH6); 0% Pro5, 100% B10-LARGE cell signal | activation, % at 10 µM | hit rate 0.22% among 360,000;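 active means activation of at least 8% versus controls, or a plate z-score of at least 8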;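 further: Pro5 are CHO cells carrying HIG-tagged alpha-DG that lacks glycosylation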
NTR1 agonist = activates human neurotensin receptor 1 | P30989 | NTR1-U2OS beta-arrestin-GFP spot imaging, agonist mode | activation, % at 20 µM | hit rate 0.17% among 330,000 | AID 493036;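 active means activation at or above 40% of the spot to cytoplasm intensity ratio, with at least 20 cells analyzed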;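 further: 0% = DMSO without peptide and 100% = 100 nM NTR1 peptide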
Target sequence (P30989 whole entry, looked up): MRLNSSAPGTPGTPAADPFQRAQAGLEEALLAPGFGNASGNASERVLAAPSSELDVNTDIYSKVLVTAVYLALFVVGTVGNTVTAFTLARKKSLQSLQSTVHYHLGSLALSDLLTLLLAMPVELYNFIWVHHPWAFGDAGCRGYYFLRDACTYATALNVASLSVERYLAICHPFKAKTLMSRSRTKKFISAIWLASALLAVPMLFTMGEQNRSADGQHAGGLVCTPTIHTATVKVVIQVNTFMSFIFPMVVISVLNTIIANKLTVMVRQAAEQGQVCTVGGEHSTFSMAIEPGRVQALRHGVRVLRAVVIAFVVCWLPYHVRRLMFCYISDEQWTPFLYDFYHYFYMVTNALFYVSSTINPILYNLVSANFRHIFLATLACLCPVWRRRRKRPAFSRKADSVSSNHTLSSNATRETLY
U2OS cAMP counter = U2OS forskolin cAMP inhibition counter-screen | inhibition, % at 6.5 µM | shares compounds with MC4R antag cAMP | hit rate 26% among 1,600 | AID 602193 | parental U2OS, LANCE TR-FRET;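 active means mean inhibition over triplicates above the low-control well mean plus 3 SD, set per campaign, cut at about 13% in these data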;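 further: signal is single emission at 671 nm which falls as cellular cAMP rises; 0% = forskolin-stimulated wells and 100% = buffer without forskolin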
MC4R antag conf = human MC4R cAMP antagonism confirmation. shares compounds with MC4R antag cAMP. MC4R-expressing cells, MTII-stimulated cAMP, TR-FRET. inhibition, % at 6.5 µM. hit rate 27% among 1,600; in the data active means inhibition above about 29%;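 further: 0% = agonist stimulated wells alone and 100% = agonist stimulated wells plus saturating reference antagonist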
Starred values were filed as active, the others as inactive; · = no result shown. Sampled rows, rich in hits. Any-hit rate of the full collection: about 2.4%.

SMILES | MC4R barr agon | MC4R antag cAMP | TbMetRS inhib | H9c2 TAG inh | aDG glyco act | NTR1 agonist | U2OS cAMP counter | MC4R antag conf
CN(C(=O)COC(=O)c1cnc(Cl)c(Cl)c1)C1CCCCC1 | -4 | 40* | 0 | 18 | 0 | 3 | 22* | 39*
COc1ccccc1N(C(C)=O)C1=C(Cl)C(=O)c2ccccc2C1=O | -4 | 98* | 0 | 30 | 0 | · | 50* | 13
O=C(NC1CCCCC1)C(c1ccc(C(F)(F)F)cc1)n1c(=O)c(-c2cc3ccccc3[nH]2)nc2ccccc21 (centres undefined) | · | · | -1 | · | 4 | · | · | ·
O=C(O)C1CC(c2ccccc2)=Nc2ccccc2S1 (centres undefined) | 0 | -2 | 0 | -19 | 0 | 3 | · | ·
Cc1cccc(OCCCC(=O)Nc2ccc(N(C)C)cc2)c1 | 1 | 7 | 0 | · | 0 | 0 | · | ·
O=C(COC(=O)c1cnc(Cl)c(Cl)c1)NC1CCCCCC1 | -5 | 29* | 0 | 9 | 0 | 4 | 27* | 48*
CN(C)C(=O)c1cc2c(c(-c3cccc(-c4ccccc4F)c3)n1)[C@@H](CCO)N(S(C)(=O)=O)C2 | · | · | 0 | · | 0 | · | · | ·
O=C1C(=O)N(c2ccccn2)C(c2cccc(F)c2)/C1=C(/O)c1ccccc1 (centres undefined) | 1 | 29* | 0 | · | 0 | 0 | -2 | -23
CC(=O)NCCCNC(=S)NCCCN(Cc1ccc(Cl)cc1)c1ccc(Br)cn1 | -2 | -5 | 0 | 0 | 0 | · | · | ·
O=C1CSC(c2cccnc2)N1Cc1cccnc1 (centres undefined) | 0 | 29* | -1 | -1 | 0 | 1 | 3 | 12
COCCNc1nc(NCc2ccccc2)nc2ccsc12 | 4 | -4 | 1 | -17 | 1 | · | · | ·
Cc1ccccc1C(=O)NCCN1CCC(n2c(=O)[nH]c3ccccc32)CC1 | · | · | 0 | · | 0 | · | · | ·
CCC(=O)c1ccc(OCC(O)CNCCc2ccc(Cl)cc2)cc1 (centres undefined) | 3 | 0 | 0 | · | 0 | 6 | · | ·
Cc1cccc(N2C(=O)CC(N3CCC(c4nc5ccccc5[nH]4)CC3)C2=O)c1 (centres undefined) | -3 | -6 | 2 | -15 | 0 | 0 | · | ·
CCOC(=O)c1c(NC(=O)C2c3ccccc3Oc3ccccc32)sc(C(N)=O)c1C | 4 | 32* | -1 | -11 | 0 | 15 | 6 | 22
CCOC(=O)Cc1csc(NC(=O)CSc2nnc(-c3ccc(NS(=O)(=O)CC)cc3)o2)n1 | 0 | 30* | 0 | · | 0 | -1 | -3 | -19
O=C(CCc1nc(-c2ccccc2Cl)no1)NCCc1ccccc1 | 1 | 29* | -1 | · | 0 | 0 | -1 | 2
COC(=O)CSc1nnc(-c2ccc(S(=O)(=O)NCc3cccs3)cc2)o1 | -2 | 43* | 0 | · | 0 | 9 | 17* | 44*
Cn1c(SCC(=O)NCc2ccc(F)cc2)nc2ccccc21 | -3 | -6 | 0 | -13 | 0 | -2 | · | ·
Cc1ccc(C(=O)C(C)OC(=O)c2cc3cc([N+](=O)[O-])ccc3oc2=O)cc1 (centres undefined) | -3 | 33* | 0 | · | 0 | 5 | 8 | 13
O=S(=O)(Nc1ccc(Nc2ccccc2)cc1)c1ccc(F)cc1 | 8 | 2 | -1 | 23 | 0 | 7 | · | ·
COc1cc(NC(=O)c2ccc(-c3cnn(C)c3)c3ccoc23)cc(OC)c1OC | 0 | 6 | 0 | 17 | 0 | · | · | ·
O=C1/C(=C\c2ccc(Cl)c(Cl)c2)CN(C(=O)CCN2CCOCC2)C/C1=C/c1ccc(Cl)c(Cl)c1 | -4 | 37* | 0 | 63* | 0 | · | 26* | 31*
Cc1c([N+](=O)[O-])cc(N2C(=O)C=CC2=O)cc1[N+](=O)[O-] | 0 | 23 | 0 | 7 | 1 | · | · | ·
CC(c1ccccc1C(O)(c1ccccc1)c1ccccc1)N(C)C (centres undefined) | 4 | 29* | 0 | · | 0 | 3 | -9 | 3
SMILES | MC4R barr agon | MC4R antag cAMP | TbMetRS inhib | H9c2 TAG inh | aDG glyco act | NTR1 agonist | U2OS cAMP counter | MC4R antag conf
Cc1ccc(C(=O)N/N=C\c2ccc([N+](=O)[O-])s2)cn1 | -2 | -26 | 0 | · | 6 | 4 | · | ·
CCOCCCNC(=O)c1cc(-c2ccc(Br)s2)nc2ccccc12 | -1 | 37* | 0 | · | 1 | -1 | 33* | 63*
C=C(C(=O)c1ccccc1)C(C)CC(=O)c1ccccc1 (centres undefined) | -1 | 33* | 0 | 20 | 2 | 9 | 23* | 50*
O=C1NC[C@H](c2ccccc2)OC(=O)[C@H](Cc2ccc(F)cc2)C/C=C\C[C@H]1CC(=O)N(CCO)Cc1ccccc1 | 1 | 39* | 0 | 4 | 0 | 8 | -2 | -6
O=C(/C=C/c1ccco1)OCC1CCCN2CCCCC12 (centres undefined) | -3 | 31* | 1 | 18 | 0 | 0 | -2 | -6
COc1ccc(CNC(=O)[C@H](Cc2c[nH]c3ccccc23)NC(=O)[C@@H]2Cc3ccccc3CN2)cc1 | -1 | 31* | 1 | · | 0 | 1 | -2 | 11
CC1CCCC(C)N1C(=O)COC(=O)CNC(=O)c1ccc(Cl)cc1Cl (centres undefined) | -1 | 29* | 1 | -3 | 0 | 2 | 18* | 19
CCN(c1ccccc1)S(=O)(=O)c1cc(C(=O)OC2CCOC2=O)ccc1C (centres undefined) | -3 | 40* | 0 | -29 | 0 | 26 | 24* | 37*
COC(=O)/C=C1\OCc2ccccc21 | · | · | 0 | · | 0 | · | · | ·
O=C(Nc1ccccc1)C1=C(c2ccccc2)S(=O)(=O)CCS1(=O)=O | -1 | 47* | 0 | 93 | -1 | · | 28* | 37*
Cc1ccc(-n2ncc3c2CCCC3NC(=O)CSc2ccccn2)cc1C (centres undefined) | -3 | 4 | -1 | -14 | 0 | 0 | · | ·
CCCc1cc(=O)oc2c3c(c4c(c12)OC(C)(C)C=C4)OC(C)C(C)C3O (centres undefined) | 0 | 30* | -3 | · | 0 | 30 | -2 | 1
CCCCc1cc(=O)oc2cc(OCC(=O)NC(Cc3c[nH]c4ccc(O)cc34)C(=O)O)ccc12 (centres undefined) | -1 | 9 | 2 | · | 0 | -1 | · | ·

Screening data deposited in PubChem by several laboratories.
